The results in this text go back to ChEMBL document CHEMBL1833920, “Antimalarial activity of imidazo[2,1-a]isoindol-5-ol derivatives and related compounds” (Eur J Med Chem, 2011).

pIC50: −log10 of the molar value. Where only a bound is given, the exact number is not on record here.

Data set [1] has as its system Plasmodium falciparum. The data set can be described thus: Antiplasmodial activity against chloroquine-sensitive Plasmodium falciparum 3D7 infected in human O positive erythrocytes after 48 hrs by SYBR green-I based fluorescence assay. In kind it is functional, organism-based. Conditions: 3D7, 48 h. The method, boiled down:
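3D7 was cultured at 37 °C, 5% CO₂, in O+ human erythrocytes at 5% hematocrit, in RPMI 1640 with 2% human serum, 0.2% NaHCO₃, 0.5% Albumax II, hypoxanthine and gentamicin. Cultures were sorbitol-synchronized (mostly late rings/early trophozoites). Drugs from DMSO stocks were serially diluted in triplicate wells (final DMSO ≤0.001%) and incubated 48 h. Read-out was SYBR Green I in lysis buffer, 1 h dark RT, ex 485/em 530 nm. EC₅₀ was taken as 50% fluorescence reduction, as the mean of triplicate experiments.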

In data set [2] the test system is Plasmodium falciparum. The data set can be described thus: Ratio of chloroquine IC50 to Compound IC50 for chloroquine-sensitive Plasmodium falciparum 3D7. In kind it is functional.
Data set [3] is described as follows: Intestinal absorption in human. It counts as ADME, organism-based. Conditions: in vivo, read-out: HIA.
A short description of data set [4]: Plasma protein binding in human. It counts as ADME, organism-based.
The next data set relates to Mus musculus. The data set is described as follows: Toxicity in Plasmodium berghei NK65 infected in Swiss mouse assessed as mouse mortality at 50 mg/kg, ip administered 2 hrs postinfection daily for 4 days measured on day 5. In kind it is organism-based. On the set-up: dose 50 mg/kg, route intraperitoneal. Conditions: in vivo. The gist of the method: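 Swiss male mice (20 ± 2 g) were infected on day 0 with 10⁷ parasitized cells and kept in groups of five. Compound was given i.p. at 50 mg/kg/day, starting 2 h after infection on day 0 and continuing through day 3. Untreated (blank) and chloroquine (5 mg/kg/day) groups served as controls.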

Data set [5] deals with Plasmodium berghei. The data set can be described thus: Antimalarial activity against Plasmodium berghei NK65 infected in Swiss mouse assessed as inhibition of parasitemia at 25 mg/kg, ip administered 2 hrs postinfection daily for 4 days measured on day 5. In kind it is functional. Conditions: route intraperitoneal. The gist of the method:
(§1)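 Swiss male mice (20 ± 2 g) were infected on day 0 with 10⁷ parasitized cells, in groups of five. Dosing was i.p. at 50 or 25 mg/kg/day from day 0 (2 h post-infection) to day 3. Parasitemia on day 4 was counted from Giemsa-stained tail thin smears (≥9000 RBC, 1000×). Results were compared with untreated and CQ 5 mg/kg/day controls, and % inhibition was calculated relative to untreated parasitemia.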

The nature of data set [6]: Cytotoxicity against african green monkey CV1 cells. In kind it is cell-based, CV-1. As to conditions: chlorocebus aethiops.
Data set [7] concerns Plasmodium berghei. The data set can be described thus: Antimalarial activity against Plasmodium berghei NK65 infected in Swiss mouse assessed as inhibition of parasitemia at 50 mg/kg, ip administered 2 hrs postinfection daily for 4 days measured on day 5. As to conditions: route intraperitoneal. It counts as functional. The method, boiled down:
as §1

One may read the pIC50 as −log10 of the IC50, conventionally taken in molar units. As for `COc1ccccc1CC1(O)c2ccccc2C2=NCCN21` (stereo unspecified), in the data set with Plasmodium falciparum [1], the pIC50 was under 4.46. In addition, the “Ratio IC50” value in the data set on Plasmodium falciparum [2] is under 1.

`COc1cccc(CC2(O)c3ccccc3C3=NCCN32)c1` (stereo unspecified) had a negative-log IC50 (pIC50) in the data set with Plasmodium falciparum [1] of 5.08. In the data set on Plasmodium falciparum [2], the “Ratio IC50” value is recorded as under 1.

`Oc1ccc(CC2(O)c3ccccc3C3=NCCN32)cc1` (stereo unspecified): the pIC50 in the data set on Plasmodium falciparum [1] is under 4.46. Further, the “Ratio IC50” value in the data set with Plasmodium falciparum [2] is on record as under 1.

`OC1(Cc2ccc(F)cc2F)c2ccccc2C2=NCCN21` (stereo unspecified): in the data set on Plasmodium falciparum [1], the pIC50 is 4.48. In the data set with Plasmodium falciparum [2], the “Ratio IC50” value is under 1.

As to `OC1(Cc2cc(F)cc(F)c2)c2ccccc2C2=NCCN21` (stereo unspecified), the negative-log IC50 (pIC50) in the data set on Plasmodium falciparum [1] is under 4.46. Besides, the “Ratio IC50” value in the data set with Plasmodium falciparum [2] is under 1.

On to `Oc1ccc(CC2(O)c3ccccc3C3=NCCN32)cc1Cl` (stereo unspecified), for which the negative logarithm of the IC50 (pIC50) in the data set with Plasmodium falciparum [1] was under 4.46. Also, the “Ratio IC50” value in the data set on Plasmodium falciparum [2] is under 1.

With `OC1(Cc2cccs2)c2ccccc2C2=NCCN21` (stereo unspecified), the pIC50 in the data set on Plasmodium falciparum [1] is 4.71. Further, the “Ratio IC50” value in the data set on Plasmodium falciparum [2] was under 1.

On to `OC1(Cc2ccsc2)c2ccccc2C2=NCCN21` (stereo unspecified), for which, in the data set on Plasmodium falciparum [1], the pIC50 was 5.18. In addition, the “Ratio IC50” value with Plasmodium falciparum [2] is under 1.

In the case of `Cn1c(CC2(O)c3ccccc3C3=NCCN32)cc2ccccc21` (stereo unspecified), the negative logarithm of the IC50 (pIC50) in the data set on Plasmodium falciparum [1] was 4.87. Moreover, the “Ratio IC50” value with Plasmodium falciparum [2] was under 1.

For `CSc1ccc(CC2(O)c3ccccc3-c3nc4ccccc4n32)cc1` (stereo unspecified), the negative logarithm of the IC50 (pIC50) with Plasmodium falciparum [1] is under 4.57. Also, in the data set on Plasmodium falciparum [2], the “Ratio IC50” value is under 1.

`CSc1ccc(CC2(O)c3ccccc3-c3nc4cc(C)ccc4n32)cc1` (stereo unspecified) gave a pIC50 with Plasmodium falciparum [1] of 4.81. For the same compound, the “Ratio IC50” value in the data set on Plasmodium falciparum [2] was under 1.

Take `OC1(Cc2ccc3ccccc3c2)c2ccccc2-c2nc3ccccc3n21` (stereo unspecified): the negative-log IC50 (pIC50) in the data set on Plasmodium falciparum [1] is under 4.52. The “Ratio IC50” value with Plasmodium falciparum [2] was under 1.

As a reminder, the fraction unbound is free concentration divided by total concentration. Usually inhibition in vivo stands for the drop in the measured response relative to a control, in per cent. Compound `OC1(Cc2ccc3ccccc3c2)c2ccccc2C2=NCCN21` (stereo unspecified) had a pIC50 in the data set on Plasmodium falciparum [1] of 7.22. For the same compound, the “Ratio IC50” value in the data set with Plasmodium falciparum [2] is 16.7. For the same compound, in data set [3], the Fa is over 95%. In data set [4], this compound came in with a fraction unbound of over 0.1. The Activity result in the data set on Mus musculus is recorded as “Toxic”. Further, the inhibition in vivo at 25 mg/kg in the data set on Plasmodium berghei [5] came out at 87%.

As for `OC1(Cc2ccccc2Cl)c2ccccc2C2=NCCN21` (stereo unspecified), the pIC50 in the data set on Plasmodium falciparum [1] was 4.82. The “Ratio IC50” value in the data set with Plasmodium falciparum [2] is reported as under 1.

A word on the CC50: it is the concentration that lowers cell viability or growth by half. On to `CSc1ccc(CC2(O)c3ccccc3C3=NCCN32)cc1` (stereo unspecified), for which the pIC50 in the data set on Plasmodium falciparum [1] was 7.22. Besides, the “Ratio IC50” value with Plasmodium falciparum [2] stood at 16.7. Moreover, the Fa in data set [3] was over 95%. Besides, the unbound share (fraction unbound) in data set [4] was over 0.1. Further, the CC50 in data set [6] is over 24 µM. The inhibition in vivo at 50 mg/kg with Plasmodium berghei [7] was 84%.

`OC1(Cc2ccc(Cl)c(Cl)c2)c2ccccc2C2=NCCN21` (stereo unspecified) had a negative logarithm of the IC50 (pIC50) in the data set with Plasmodium falciparum [1] of 6.52. In addition, in the data set on Plasmodium falciparum [2], the “Ratio IC50” value worked out at 3.3. The Fa in data set [3] is over 95%. In addition, the free fraction (fraction unbound) in data set [4] is over 0.1. In the data set with Mus musculus, the Activity entry is reported as “Toxic”. For the same compound, the inhibition in vivo at 25 mg/kg with Plasmodium berghei [5] amounted to 19%.

The compound `OC1(Cc2ccc(F)cc2)c2ccccc2C2=NCCN21` (stereo unspecified) showed a pIC50 in the data set with Plasmodium falciparum [1] of 5.38. Besides, in the data set on Plasmodium falciparum [2], the “Ratio IC50” value was under 1.

As to `OC1(Cc2ccc(Cl)cc2)c2ccccc2C2=NCCN21` (stereo unspecified), in the data set on Plasmodium falciparum [2], the “Ratio IC50” value is on record as 8.3. For the same compound, the Fa in data set [3] was over 95%. In data set [4], this compound gave an unbound share (fraction unbound) of over 0.1. The half-maximal cytotoxic concentration (CC50) in data set [6] was over 16 µM. Besides, the inhibition in vivo at 50 mg/kg in the data set on Plasmodium berghei [7] amounted to 7%.

In the data set on Plasmodium falciparum [1], `OC1(Cc2ccc(Cl)cc2Cl)c2ccccc2C2=NCCN21` (stereo unspecified) showed a pIC50 of 5.06. The “Ratio IC50” value in the data set on Plasmodium falciparum [2] is reported as under 1.

The compound `OC1(Cc2cccc3ccccc23)c2ccccc2C2=NCCN21` (stereo unspecified) showed a pIC50 in the data set on Plasmodium falciparum [1] of 4.79. In addition, in the data set with Plasmodium falciparum [2], the “Ratio IC50” value was under 1. In addition, the CC50 in data set [6] was over 15 µM.

In turn, `COc1ccc(CC2(O)c3ccccc3C3=NCCN32)cc1` (stereo unspecified) showed a pIC50 in the data set with Plasmodium falciparum [1] of 6.62. The “Ratio IC50” value with Plasmodium falciparum [2] is reported as 4.2. For the same compound, in data set [3], the Fa was over 95%. Further, the free fraction (fraction unbound) in data set [4] is over 0.1. In the data set with Plasmodium berghei [7], the inhibition in vivo at 50 mg/kg was 23%.

`COc1ccc(CC2(O)c3ccccc3C3=NCCN32)cc1OC` (stereo unspecified) had a pIC50 with Plasmodium falciparum [1] of 4.56. Also, the “Ratio IC50” value in the data set on Plasmodium falciparum [2] is recorded as under 1. This compound showed a CC50 in data set [6] of over 30 µM.

The compound `OC1(Cc2ccc3c(c2)OCO3)c2ccccc2C2=NCCN21` (stereo unspecified) showed a negative logarithm of the IC50 (pIC50) in the data set on Plasmodium falciparum [1] of 5.66. For the same compound, the “Ratio IC50” value with Plasmodium falciparum [2] is under 1. Also, the Fa in data set [3] was over 95%. The same compound yielded a fraction unbound in data set [4] of over 0.1. The compound further displayed a CC50 in data set [6] of over 32 µM. The inhibition in vivo at 50 mg/kg in the data set on Plasmodium berghei [7] was found to be 53%.

The compound `OC1(Cc2ccccc2)c2ccccc2C2=NCCN21` (stereo unspecified) had a negative-log IC50 (pIC50) with Plasmodium falciparum [1] of 4.42. The “Ratio IC50” value in the data set with Plasmodium falciparum [2] is reported as under 1.

The compound `COc1cc(CC2(O)c3ccccc3C3=NCCN32)cc(OC)c1OC` (stereo unspecified) showed a pIC50 in the data set with Plasmodium falciparum [1] of 5.83. In the data set on Plasmodium falciparum [2], the “Ratio IC50” value was under 1. The Fa in data set [3] was over 95%. This compound also yielded a fraction unbound in data set [4] of over 0.1. Besides, in the data set on Plasmodium berghei [7], the inhibition in vivo at 50 mg/kg was under 5%.

For the compound `CSc1ccc(C=C2c3ccccc3C(=O)N2c2cc(Cl)ccc2N)cc1` (mixture of isomers), the pIC50 in the data set with Plasmodium falciparum [1] is 4.86. The “Ratio IC50” value with Plasmodium falciparum [2] was under 1.

`Nc1ccc(Cl)cc1N1C(=O)c2ccccc2C1=Cc1ccc2ccccc2c1` (mixture of isomers) had a negative-log IC50 (pIC50) in the data set on Plasmodium falciparum [1] of 5.00. For the same compound, the “Ratio IC50” value in the data set on Plasmodium falciparum [2] is given as under 1.
